# Test results reported in ChEMBL document CHEMBL1121485, “Antiestrogens. Synthesis and evaluation of mammary tumor inhibiting activity of 1,1,2,2-tetraalkyl-1,2 -diphenylethanes” (1980).
# Target: T1, Estrogen receptor (Mus musculus) (UniProt O08537+P19785)
# Test: Anti-uterotrophic effect in mice as uterus dry weight(mg) compared to body weight(g) at 250 ug/day dose
# Assay type: functional, tissue-based
# Outline: (§1)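 Mice aged 20 days at start, dosed sc once daily for 3 days (0.1 mL injections, arachis oil vehicle); vehicle-only control group. Killed 24 h after last dose; body weight recorded; uteri fixed in Bouin's solution 12 h, trimmed of connective tissue, washed with saturated alcoholic LiCl, dried 100 °C for 24 h, then weighed.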
# T1 sequence (O08537 whole entry, looked up): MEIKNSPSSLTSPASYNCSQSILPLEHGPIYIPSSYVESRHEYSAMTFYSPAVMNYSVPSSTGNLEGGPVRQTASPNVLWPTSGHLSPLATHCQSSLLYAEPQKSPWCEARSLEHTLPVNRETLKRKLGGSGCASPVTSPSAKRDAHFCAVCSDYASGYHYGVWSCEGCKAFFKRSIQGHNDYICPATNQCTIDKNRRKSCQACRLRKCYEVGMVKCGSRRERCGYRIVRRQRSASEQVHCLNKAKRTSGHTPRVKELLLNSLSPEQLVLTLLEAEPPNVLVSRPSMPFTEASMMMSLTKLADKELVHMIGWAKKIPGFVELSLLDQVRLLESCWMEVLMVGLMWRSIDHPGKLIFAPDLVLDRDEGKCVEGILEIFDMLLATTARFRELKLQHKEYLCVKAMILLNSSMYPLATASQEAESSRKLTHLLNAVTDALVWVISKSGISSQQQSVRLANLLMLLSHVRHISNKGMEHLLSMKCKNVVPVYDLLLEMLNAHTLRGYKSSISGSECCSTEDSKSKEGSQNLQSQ
# T1 sequence (P19785 whole entry, looked up): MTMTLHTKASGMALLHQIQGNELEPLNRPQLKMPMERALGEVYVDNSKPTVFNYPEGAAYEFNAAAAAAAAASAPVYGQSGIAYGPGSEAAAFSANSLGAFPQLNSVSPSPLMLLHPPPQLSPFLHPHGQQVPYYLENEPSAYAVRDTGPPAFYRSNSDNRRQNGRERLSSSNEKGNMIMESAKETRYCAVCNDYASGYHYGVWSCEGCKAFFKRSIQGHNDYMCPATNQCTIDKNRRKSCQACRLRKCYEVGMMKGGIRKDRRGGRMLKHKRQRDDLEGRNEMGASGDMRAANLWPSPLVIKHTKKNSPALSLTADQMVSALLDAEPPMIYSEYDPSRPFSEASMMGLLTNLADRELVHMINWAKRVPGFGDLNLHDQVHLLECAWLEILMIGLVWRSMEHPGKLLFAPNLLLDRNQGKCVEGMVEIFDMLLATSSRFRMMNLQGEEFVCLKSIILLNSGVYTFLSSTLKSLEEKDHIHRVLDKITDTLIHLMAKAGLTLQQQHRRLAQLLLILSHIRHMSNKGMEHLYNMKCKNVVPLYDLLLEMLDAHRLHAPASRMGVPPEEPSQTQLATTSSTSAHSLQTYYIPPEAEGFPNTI
row,SMILES,Effect
1,CC(C)(c1ccc(O)cc1)C(C)(C)c1ccc(O)cc1,19.3
2,CCC(CC)(c1cccc(O)c1)C(CC)(CC)c1cccc(O)c1,42.9
3,CC(C)(c1cccc(O)c1)C(C)(C)c1cccc(O)c1,19.4
4,CCC(CC)(c1ccc(O)cc1)C(CC)(CC)c1ccc(O)cc1,43.2

# Organism: Mus musculus
# Test: Inhibition of estrone-stimulated uterine growth in mice at 25 ug
row,SMILES,Inhibition [%]
1,CC(C)(c1ccc(O)c(O)c1)C(C)(C)c1ccc(O)c(O)c1,21.5
2,CC(C)(c1ccc(O)cc1)C(C)(C)c1ccc(O)cc1,45.4
3,CC(C)(c1cccc(O)c1)C(C)(C)c1cccc(O)c1,43.2
4,CCC(CC)(c1ccc(O)cc1)C(CC)(CC)c1ccc(O)cc1,2.2

# Organism: Mus musculus
# Test: Inhibition of estrone-stimulated uterine growth in mice at 50 ug
row,SMILES,Inhibition [%]
1,CC(C)(c1ccc(O)c(O)c1)C(C)(C)c1ccc(O)c(O)c1,30.4

# Target: T1, Estrogen receptor (Mus musculus)
# Test: Anti-uterotrophic effect in mice as uterus dry weight(mg) compared to body weight(g) at 10 ug/day dose
# Assay type: functional, tissue-based
# Outline: as §1
row,SMILES,Effect
1,CCC(CC)(c1cccc(O)c1)C(CC)(CC)c1cccc(O)c1,32.8
2,CCC(CC)(c1ccc(O)cc1)C(CC)(CC)c1ccc(O)cc1,34.6

# Organism: Mus musculus
# Test: Inhibition of estrone-stimulated uterine growth in mice at 5 ug
row,SMILES,Inhibition [%]
1,CC(C)(c1ccc(O)cc1)C(C)(C)c1ccc(O)cc1,15.4

# Target: T1, Estrogen receptor (Mus musculus)
# Test: Anti-uterotrophic effect in mice as uterus dry weight(mg) compared to body weight(g) at 50 ug/day dose
# Assay type: functional, tissue-based
# Outline: as §1
row,SMILES,Effect
1,CC(C)(c1ccc(O)c(O)c1)C(C)(C)c1ccc(O)c(O)c1,32.8

# Target: T1, Estrogen receptor (Mus musculus)
# Test: Uterotrophic effect in mice as uterus dry weight(mg) compared to body weight(g) at 100 ug/day dose
# Assay type: functional, tissue-based
# Outline: as §1
row,SMILES,Effect
1,CC(C)(c1ccc(O)c(O)c1)C(C)(C)c1ccc(O)c(O)c1,10
2,CCC(CC)(c1cccc(O)c1)C(CC)(CC)c1cccc(O)c1,52.7

# Organism: Mus musculus
# Test: Inhibition of estrone-stimulated uterine growth in mice at 100 ug
row,SMILES,Inhibition [%]
1,CC(C)(c1ccc(O)c(O)c1)C(C)(C)c1ccc(O)c(O)c1,45.5
2,CC(C)(c1ccc(O)cc1)C(C)(C)c1ccc(O)cc1,73.5
3,CC(C)(c1cccc(O)c1)C(C)(C)c1cccc(O)c1,70.3

# Target: T1, Estrogen receptor (Mus musculus)
# Test: Anti-uterotrophic effect in mice as uterus dry weight(mg) compared to body weight(g) at 1000 ug/day dose
# Assay type: functional, tissue-based
# Outline: as §1
row,SMILES,Effect
1,CC(C)(c1ccc(O)cc1)C(C)(C)c1ccc(O)cc1,24.4
2,CC(C)(c1cccc(O)c1)C(C)(C)c1cccc(O)c1,23.4

# Target: T2, Estrogen receptor (Bos taurus) (UniProt Q9XSB5+P49884)
# Test: Ratio of association constants for estradiol and compound in estrogen receptor binding assay
# Assay type: protein assay
row,SMILES,RAC
1,CC(C)(c1ccc(O)c(O)c1)C(C)(C)c1ccc(O)c(O)c1,0.0056
2,CC(C)(c1ccc(O)cc1)C(C)(C)c1ccc(O)cc1,0.01
3,CCC(CC)(c1cccc(O)c1)C(CC)(CC)c1cccc(O)c1,0.0039
4,CC(C)(c1cccc(O)c1)C(C)(C)c1cccc(O)c1,0.0093
5,CCC(CC)(c1ccc(O)cc1)C(CC)(CC)c1ccc(O)cc1,0.0046

# Target: T1, Estrogen receptor (Mus musculus)
# Test: Uterotrophic effect in mice as uterus dry weight(mg) compared to body weight(g) at 250 ug/day dose
# Assay type: functional, tissue-based
# Outline: as §1
row,SMILES,Effect
1,CC(C)(c1ccc(O)cc1)C(C)(C)c1ccc(O)cc1,13.3
2,CC(C)(c1cccc(O)c1)C(C)(C)c1cccc(O)c1,14.6

# Organism: Mus musculus
# Test: Inhibition of estrone-stimulated uterine growth in mice at 10 ug
row,SMILES,Inhibition [%]
1,CCC(CC)(c1cccc(O)c1)C(CC)(CC)c1cccc(O)c1,23
2,CCC(CC)(c1ccc(O)cc1)C(CC)(CC)c1ccc(O)cc1,10.3

# Target: T1, Estrogen receptor (Mus musculus)
# Test: Anti-uterotrophic effect in mice as uterus dry weight(mg) compared to body weight(g) at 2 ug/day dose
# Assay type: functional, tissue-based
# Outline: as §1
row,SMILES,Effect
1,CCC(CC)(c1cccc(O)c1)C(CC)(CC)c1cccc(O)c1,27.4
2,CCC(CC)(c1ccc(O)cc1)C(CC)(CC)c1ccc(O)cc1,31.3

# Organism: Mus musculus
# Test: Inhibition of estrone-stimulated uterine growth in mice at 250 ug
row,SMILES,Inhibition [%]
1,CC(C)(c1ccc(O)cc1)C(C)(C)c1ccc(O)cc1,73.5
2,CC(C)(c1cccc(O)c1)C(C)(C)c1cccc(O)c1,73.6

# Target: T1, Estrogen receptor (Mus musculus)
# Test: Uterotrophic effect in mice as uterus dry weight(mg) compared to body weight(g) at 500 ug/day dose
# Assay type: functional, tissue-based
# Outline: as §1
row,SMILES,Effect
1,CC(C)(c1ccc(O)c(O)c1)C(C)(C)c1ccc(O)c(O)c1,12.5
2,CCC(CC)(c1cccc(O)c1)C(CC)(CC)c1cccc(O)c1,52.4

# Target: T2, Estrogen receptor (Bos taurus)
# Test: Relative binding affinity for Estrogen receptor compared to 17-beta-estradiol
# Assay type: protein assay
row,SMILES,RA
1,CC(C)(c1ccc(O)c(O)c1)C(C)(C)c1ccc(O)c(O)c1,0.006
2,CC(C)(c1ccc(O)cc1)C(C)(C)c1ccc(O)cc1,0.011
3,CCC(CC)(c1cccc(O)c1)C(CC)(CC)c1cccc(O)c1,0.0042
4,CC(C)(c1cccc(O)c1)C(C)(C)c1cccc(O)c1,0.01
5,CCC(CC)(c1ccc(O)cc1)C(CC)(CC)c1ccc(O)cc1,0.005

# Target: T1, Estrogen receptor (Mus musculus)
# Test: Uterotrophic effect in mice as uterus dry weight(mg) compared to body weight(g) at 24 ug/day dose
# Assay type: functional, tissue-based
# Outline: as §1
row,SMILES,Effect
1,CC(C)(c1ccc(O)cc1)C(C)(C)c1ccc(O)cc1,15.7
2,CC(C)(c1cccc(O)c1)C(C)(C)c1cccc(O)c1,15.7
3,CCC(CC)(c1ccc(O)cc1)C(CC)(CC)c1ccc(O)cc1,23.6

# Target: T2, Estrogen receptor (Bos taurus)
# Test: Association constant for Estrogen receptor
# Assay type: protein assay
row,SMILES,Ka [M⁻¹]
1,CC(C)(c1ccc(O)c(O)c1)C(C)(C)c1ccc(O)c(O)c1,4e+07
2,CC(C)(c1ccc(O)cc1)C(C)(C)c1ccc(O)cc1,7.3e+07
3,CCC(CC)(c1cccc(O)c1)C(CC)(CC)c1cccc(O)c1,2.8e+07
4,CC(C)(c1cccc(O)c1)C(C)(C)c1cccc(O)c1,6.7e+07
5,CCC(CC)(c1ccc(O)cc1)C(CC)(CC)c1ccc(O)cc1,4.8e+07

# Target: T1, Estrogen receptor (Mus musculus)
# Test: Anti-uterotrophic effect in mice as uterus dry weight(mg) compared to body weight(g) at 25 ug/day dose
# Assay type: functional, tissue-based
# Outline: as §1
row,SMILES,Effect
1,CC(C)(c1ccc(O)c(O)c1)C(C)(C)c1ccc(O)c(O)c1,35
2,CC(C)(c1ccc(O)cc1)C(C)(C)c1ccc(O)cc1,28
3,CCC(CC)(c1cccc(O)c1)C(CC)(CC)c1cccc(O)c1,38
4,CC(C)(c1cccc(O)c1)C(C)(C)c1cccc(O)c1,28.7
5,CCC(CC)(c1ccc(O)cc1)C(CC)(CC)c1ccc(O)cc1,36.4

# Target: T1, Estrogen receptor (Mus musculus)
# Test: Uterotrophic effect in mice as uterus dry weight(mg) compared to body weight(g) at 1000 ug/day dose
# Assay type: functional, tissue-based
# Outline: as §1
row,SMILES,Effect
1,CC(C)(c1ccc(O)cc1)C(C)(C)c1ccc(O)cc1,14.3
2,CC(C)(c1cccc(O)c1)C(C)(C)c1cccc(O)c1,13.4

# Target: T1, Estrogen receptor (Mus musculus)
# Test: Uterotrophic effect in mice as uterus dry weight(mg) compared to body weight(g) at 25 ug/day dose
# Assay type: functional, tissue-based
# Outline: as §1
row,SMILES,Effect
1,CC(C)(c1ccc(O)c(O)c1)C(C)(C)c1ccc(O)c(O)c1,8.9

# Target: T1, Estrogen receptor (Mus musculus)
# Test: Uterotrophic effect in mice as uterus dry weight(mg) compared to body weight(g) at 4 ug/day dose
# Assay type: functional, tissue-based
# Outline: as §1
row,SMILES,Effect
1,CCC(CC)(c1cccc(O)c1)C(CC)(CC)c1cccc(O)c1,23.1

# Target: T1, Estrogen receptor (Mus musculus)
# Test: Anti-uterotrophic effect in mice as uterus dry weight(mg) compared to body weight(g) at 0 ug/day dose
# Assay type: functional, tissue-based
# Outline: as §1
row,SMILES,Effect
1,CC(C)(c1ccc(O)c(O)c1)C(C)(C)c1ccc(O)c(O)c1,15.7
2,CC(C)(c1ccc(O)cc1)C(C)(C)c1ccc(O)cc1,11.2
3,CCC(CC)(c1cccc(O)c1)C(CC)(CC)c1cccc(O)c1,15.6
4,CC(C)(c1cccc(O)c1)C(C)(C)c1cccc(O)c1,11.2
5,CCC(CC)(c1ccc(O)cc1)C(CC)(CC)c1ccc(O)cc1,14

# Target: T1, Estrogen receptor (Mus musculus)
# Test: Uterotrophic effect in mice as uterus dry weight(mg) compared to body weight(g) at 5 ug/day dose
# Assay type: functional, tissue-based
# Outline: as §1
row,SMILES,Effect
1,CC(C)(c1ccc(O)c(O)c1)C(C)(C)c1ccc(O)c(O)c1,9.7

# Organism: Mus musculus
# Test: Inhibition of estrone-stimulated uterine growth in mice at 2 ug
row,SMILES,Inhibition [%]
1,CCC(CC)(c1cccc(O)c1)C(CC)(CC)c1cccc(O)c1,47
2,CCC(CC)(c1ccc(O)cc1)C(CC)(CC)c1ccc(O)cc1,24.6

# Target: T1, Estrogen receptor (Mus musculus)
# Test: Anti-uterotrophic effect in mice as uterus dry weight(mg) compared to body weight(g) at 5 ug/day dose
# Assay type: functional, tissue-based
# Outline: as §1
row,SMILES,Effect
1,CC(C)(c1ccc(O)c(O)c1)C(C)(C)c1ccc(O)c(O)c1,38.6
2,CC(C)(c1ccc(O)cc1)C(C)(C)c1ccc(O)cc1,37.3
3,CC(C)(c1cccc(O)c1)C(C)(C)c1cccc(O)c1,33.9

# Target: T1, Estrogen receptor (Mus musculus)
# Test: Uterotrophic effect in mice as uterus dry weight(mg) compared to body weight(g) at 80 ug/day dose
# Assay type: functional, tissue-based
# Outline: as §1
row,SMILES,Effect
1,CC(C)(c1ccc(O)cc1)C(C)(C)c1ccc(O)cc1,15.8
2,CC(C)(c1cccc(O)c1)C(C)(C)c1cccc(O)c1,15.4
3,CCC(CC)(c1ccc(O)cc1)C(CC)(CC)c1ccc(O)cc1,31.9

# Target: T1, Estrogen receptor (Mus musculus)
# Test: Uterotrophic effect in mice as uterus dry weight(mg) compared to body weight(g) at 240 ug/day dose
# Assay type: functional, tissue-based
# Outline: as §1
row,SMILES,Effect
1,CCC(CC)(c1ccc(O)cc1)C(CC)(CC)c1ccc(O)cc1,43.7

# Organism: Mus musculus
# Test: Inhibition of estrone-stimulated uterine growth in mice at 5 ug
# Remark: another data set of the same source
row,SMILES,Inhibition [%]
1,CC(C)(c1ccc(O)c(O)c1)C(C)(C)c1ccc(O)c(O)c1,6.8
2,CC(C)(c1cccc(O)c1)C(C)(C)c1cccc(O)c1,26.5

# Target: T1, Estrogen receptor (Mus musculus)
# Test: Uterotrophic effect in mice as uterus dry weight(mg) compared to body weight(g) at 8 ug/day dose
# Assay type: functional, tissue-based
# Outline: as §1
row,SMILES,Effect
1,CC(C)(c1ccc(O)cc1)C(C)(C)c1ccc(O)cc1,10.6
2,CC(C)(c1cccc(O)c1)C(C)(C)c1cccc(O)c1,9.8
3,CCC(CC)(c1ccc(O)cc1)C(CC)(CC)c1ccc(O)cc1,15.3

# Target: T1, Estrogen receptor (Mus musculus)
# Test: Uterotrophic effect in mice as uterus dry weight(mg) compared to body weight(g) at 0 ug/day dose
# Assay type: functional, tissue-based
# Outline: as §1
row,SMILES,Effect
1,CC(C)(c1ccc(O)c(O)c1)C(C)(C)c1ccc(O)c(O)c1,9.6
2,CC(C)(c1ccc(O)cc1)C(C)(C)c1ccc(O)cc1,9.2
3,CCC(CC)(c1cccc(O)c1)C(CC)(CC)c1cccc(O)c1,15.4
4,CC(C)(c1cccc(O)c1)C(C)(C)c1cccc(O)c1,9.2
5,CCC(CC)(c1ccc(O)cc1)C(CC)(CC)c1ccc(O)cc1,9.2

# Target: T1, Estrogen receptor (Mus musculus)
# Test: Uterotrophic effect in mice as uterus dry weight(mg) compared to body weight(g) at 20 ug/day dose
# Assay type: functional, tissue-based
# Outline: as §1
row,SMILES,Effect
1,CCC(CC)(c1cccc(O)c1)C(CC)(CC)c1cccc(O)c1,35.8

# Target: T1, Estrogen receptor (Mus musculus)
# Test: Anti-uterotrophic effect in mice as uterus dry weight(mg) compared to body weight(g) at 100 ug/day dose
# Assay type: functional, tissue-based
# Outline: as §1
row,SMILES,Effect
1,CC(C)(c1ccc(O)c(O)c1)C(C)(C)c1ccc(O)c(O)c1,28.4
2,CC(C)(c1ccc(O)cc1)C(C)(C)c1ccc(O)cc1,19.4
3,CC(C)(c1cccc(O)c1)C(C)(C)c1cccc(O)c1,20.4

# Organism: Mus musculus
# Test: Inhibition of estrone-stimulated uterine growth in mice at 1000 ug
row,SMILES,Inhibition [%]
1,CC(C)(c1ccc(O)cc1)C(C)(C)c1ccc(O)cc1,57.3
2,CC(C)(c1cccc(O)c1)C(C)(C)c1cccc(O)c1,60.5
